Test results: PMC3240737 (Journal of medicinal chemistry, 2011)
Residues, ends and D or L forms follow the SMILES beside them.

How the values were obtained:
[1] = test system: mouse primary hippocampal neurons; settings: cited from earlier work
WT Aβ42 = WT Aβ42 (Homo sapiens, UniProt P05067); assay: Intrinsic Y fluorescence; format: binding; settings: peptide 50 μM, pH 7.4, 22°C
How it was run: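 HFIP-treated peptide films were dissolved in 60 mM NaOH (10% of final volume) and diluted in 10 mM sodium phosphate, pH 7.4, to nominal Aβ42 5 μM ± test peptide 50 μM. Samples were spun at 5,000 g for 1 min, with concentrations verified by amino acid analysis. Ex 280 nm, em 290–400 nm, 22°C, ≥10 scans immediately. Buffer-subtracted, area integrated per micromole, normalized to Aβ42 alone; 4 experiments.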

[Y30]Aβ42 = [Y30]Aβ42 (Homo sapiens, UniProt P05067, A701Y/Y681F); assay: Intrinsic Y fluorescence; format: binding; settings: [Y30]Aβ42 5 μM, peptide 50 μM, pH 7.4, 22°C
[2] = test system: alamethicin-induced toxicity in differentiated PC-12 cells; assay: Inhibition of alamethicin-induced toxicity, MTT assay; format: cell-based, rat; settings: alamethicin 4 μM, increasing Aβ(39–42) concentrations, 24 h, n ≥ 15
How it was run: (§1)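 PC-12 cells differentiated with nerve growth factor (100 ng/mL, 48 h), then exposed for 24 h to the toxin with or without a range of test compound concentrations. Viability by MTT, scaled between medium and 1 μM staurosporine full kill (100% reduction). Controls were NaOH-matched vehicle and medium alone. Mean ± SEM of ≥3 independent experiments, 5 replicates per point.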

[Y42]Aβ42 = [Y42]Aβ42 (Homo sapiens, UniProt P05067, A713Y/Y681F); assay: Intrinsic Y fluorescence; format: binding; settings: [Y42]Aβ42 5 μM, peptide 50 μM, pH 7.4, 22°C
[3] = test system: Aβ42-induced toxicity in differentiated PC-12 cells; assay: Inhibition of Aβ42-induced neurotoxicity, MTT assay; format: cell-based, rat; settings: for Inhibition of Aβ42-induced neurotoxicity, single-dose screen: Aβ42 10 μM with 10-fold excess of derivative, 24 h, MTT, n ≥ 18
[4] = test system: α-synuclein-induced toxicity in differentiated PC-12 cells; assay: Inhibition of α-synuclein-induced toxicity, MTT assay; format: cell-based, rat; settings: α-synuclein 15 μM, increasing Aβ(39–42) concentrations, 24 h, n ≥ 15
How it was run: as §1

[Y20]Aβ42 = [Y20]Aβ42 (Homo sapiens, UniProt P05067, F691Y/Y681F); assay: Intrinsic Y fluorescence; format: binding; settings: [Y20]Aβ42 5 μM, peptide 50 μM, pH 7.4, 22°C
[Y1]Aβ42 = [Y1]Aβ42 (Homo sapiens, UniProt P05067, D672Y/Y681F); assay: Intrinsic Y fluorescence; format: binding; settings: [Y1]Aβ42 5 μM, peptide 50 μM

Compound: CC[C@H](C)[C@H](NC(=O)[C@@H](NC(=O)[C@@H](N)C(C)C)C(C)C)C(=O)N[C@@H](C)C(=O)O [Aβ(39–42)]
- Rescue from Aβ42-induced inhibition of miniature excitatory postsynaptic current frequency [1]: significantly rescued
- Change of WT Aβ42 fluorescence upon addition of peptide (WT Aβ42; WT Aβ42 5 μM): did not change significantly
- Change of [Y30]Aβ42 fluorescence upon addition of peptide ([Y30]Aβ42): did not change significantly
- Protection from alamethicin-induced toxicity [2]: only weak protection
- Change of [Y42]Aβ42 fluorescence upon addition of peptide ([Y42]Aβ42): did not change significantly
- Dose dependence of inhibition of Aβ42-induced toxicity ([3]; Aβ42 10 μM, MTT and LDH): dose-dependent inhibition
- Protection from α-synuclein-induced toxicity [4]: only weak protection
- Change of [Y20]Aβ42 fluorescence upon addition of peptide ([Y20]Aβ42): did not change significantly

Compound: CC[C@H](C)[C@H](NC(=O)[C@@H](NC(=O)[C@@H](N)C(C)C)C(C)C)C(=O)N[C@@H](C)C(N)=O [VVIA-NH2] (H-VVIA-NH2)
- Decrease of [Y30]Aβ42 fluorescence upon addition of peptide ([Y30]Aβ42; mean ± SEM of 4 experiments): 24 ± 3%
- Fold lower [Y1]Aβ42 fluorescence increase than with unmodified Aβ(39–42) ([Y1]Aβ42): 1.8 times
- Inhibition of Aβ42-induced neurotoxicity, single-dose screen [3]: as active as Aβ(39–42)

Compound: Ac-AIVV
- [Y1]Aβ42 fluorescence increase compared with Aβ(39–42) ([Y1]Aβ42; Fig. S3): significantly lower
- Inhibition of Aβ42-induced neurotoxicity, single-dose screen [3]: no inhibitory activity

Compound: Ac-VVIA
- Decrease of Aβ42 fluorescence upon addition of peptide (WT Aβ42; Aβ42 5 μM, mean ± SEM of 4 experiments): 19 ± 3%
- Inhibition of Aβ42-induced neurotoxicity, single-dose screen [3]: no inhibitory activity

Compound: VVAA
- Inhibition of Aβ42-induced neurotoxicity, single-dose screen [3]: lost inhibitory activity
